This note sets out measurements from the EternaBench riboswitch data.

The subject of data set [1] is MS2 coat protein. Briefly: apparent Kd, MS2 coat protein; higher = weaker binding; RNA-MaP array; tryptophan 2.4 mM where present. The procedure, abridged: (§1)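 Green signal from SNAP-549-labelled MS2 coat protein was normalised to red-channel RNA signal and to the median Fmax of control clusters. The protein was titrated from 0.7 or 1.5 nM, doubling to 3 µM, without and then with constant ligand, over designs transcribed by stalled E. coli RNA polymerase on Illumina sequencing-chip clusters, in 100 mM Tris-HCl pH 7.5, 80 mM KCl, 4 mM MgCl2, BSA, DTT, yeast tRNA and Tween-20. The apparent Kd is the median of filtered per-cluster binding-curve fits.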

The test system of data set [2] is MS2 coat protein. Briefly: apparent Kd, MS2 coat protein; higher = weaker binding; RNA-MaP array; theophylline 2 mM where present. As to conditions: designed as: OFF switch for theophylline. In outline:
as §1

[3] abbreviates: designed as: ON switch for tryptophan, no ligand.
Where [4] appears, read: ligand present: tryptophan, designed as: ON switch for tryptophan.
Where [5] appears, read: designed as: OFF switch for tryptophan, no ligand.
Setting [6] is: ligand present: tryptophan, designed as: OFF switch for tryptophan.

One may read the apparent Kd as the concentration giving half-maximal binding under the conditions of the assay. As to “UGGUACUAGGCGGCCGCCACUGGGUGAUACAUGAGGAUCACCCAUGUUUAAUGCCGAGAGGCAACUAGGACCGGGCCUAGUACAU”, the “apparent Kd” value in the data set on MS2 coat protein [1] (setting [3]) was 150 nM; in the data set on MS2 coat protein [1] (setting [4]), 689 nM.
The matching figures for “CAGGCUAGGACGGCCGCCACUGUGGCUACGGUACAUGAGGAUCACCCAUGUUUGUGGUUGAUCUACAGGACCGGGUCCUGACACG”: 132 nM and 483 nM.
In the case of “UAUAUAUACUCGGCCGCCACUGAGAGAGUCAUGUAAACAUGAGGAUCACCCAUGUAAUAUAUAUACAGGACCGGGAGUAUAUUAA”, the “apparent Kd” value is 15.7 nM with MS2 coat protein [1] (setting [5]) and 13.8 nM in the data set on MS2 coat protein [1] (setting [6]).
Turning to “UUUAUAUAGACGGCCGCCACUGGAAUUAAUACAUGAGGAUCACCCAUGUAUAGAGAAUAAUAAUACAGGACCGGGUCUUCAUGAU”, the “apparent Kd” value was determined as 29.4 nM in the data set with MS2 coat protein [1] (setting [3]) and 12 nM in the data set on MS2 coat protein [1] (setting [4]).
In the case of “CUUCGCAUAGGAAAACUAUGUGAAGAAAAUCGAGGACCGGUACGGCCGCCACUCGUCCUCAACAUGAGGAUCACCCAUGUAAUAA”, the “apparent Kd” value in the data set with MS2 coat protein [1] (setting [5]) was 18.3 nM; in the data set with MS2 coat protein [1] (setting [6]), 40.1 nM.
Regarding “UUAUAAGUACCGGUCCUCAGAUCCUCAUGACGAGGACCGGUACGGCCGCCACUCGAAACAUGAGGAUCACCCAUGUAAUAACAUC”, the “apparent Kd” value amounted to 19.6 nM with MS2 coat protein [1] (setting [5]) and 20.7 nM in the data set on MS2 coat protein [1] (setting [6]).
“UGUCGUAGACAUGAGGAUCACCCAUGUCCACGAGGACCGGUACGGCCGCCACUCGGGAUAUAAACCGUUACGGGUGGGUGGUGUU”: the “apparent Kd” value with MS2 coat protein [1] (setting [5]) stood at 18.8 nM; in the data set on MS2 coat protein [1] (setting [6]), 37.3 nM.
Regarding “UGUCAGCGAAAGUUGACAUGUCUUACCGGUCGAGGACCGGUACGGCCGCCACUCGAUCUCUCGCACAUGAGGAUCACCCAUGUUG”, the entries for the “apparent Kd” value with MS2 coat protein [1] (setting [3]) and in the data set on MS2 coat protein [1] (setting [4]) were 21.4 nM and 15.1 nM, respectively.
Regarding “UAACAUGAGGAUCACCCAUGUAAACUAAGUCGAGGACCGGUACGGCCGCCACUCGAAAUUGAAGAAUUGGCGGAAAAUGUAUGUU”, the “apparent Kd” value came out at 13.9 nM in the data set on MS2 coat protein [1] (setting [5]) and 18.9 nM with MS2 coat protein [1] (setting [6]).
The matching figures for “CGCAACAUGAGGAUCACCCAUGUAAUGACGCGAGGACCGGUACGGCCGCCACUCGCCUGGCAGUGAGCGCAUGCGGCCUGGGUAU”: 11.1 nM and 12.2 nM.
In the case of “CUCAUCCACGCGGCCGCCACUAUAUUGUGGUGCGAAUGUGUCGUAAUACAUGAGGAUCACCCAUGUAGGACCGGGCGUGGAUGAG”, the “apparent Kd” value in the data set on MS2 coat protein [1] (setting [5]) was 12.6 nM; in the data set with MS2 coat protein [1] (setting [6]), 54.8 nM.
As to “UUACCGUAAGGUAUACCGGUCCACAAUAAUCGAGGACCGGUACGGCCGCCACUCGAUGUGUGAUCACAUGAGGAUCACCCAUGUA”, the figures for the “apparent Kd” value with MS2 coat protein [1] (setting [3]) and in the data set with MS2 coat protein [1] (setting [4]) were 265 nM and 379 nM, respectively.
As to “AAUGUAUGGCACAUGAGGAUCACCCAUGUGCGAGGACCGGUACGGCCGCCACUCGGUCCUGGGAUCUUAUUACUAUACAUUAAUG”, the results for the “apparent Kd” value with MS2 coat protein [1] (setting [5]) and in the data set with MS2 coat protein [1] (setting [6]) were 11.6 nM and 24 nM, respectively.
Take “AUAAUAUAGACGGCCGCCACUAUAAACAUGAGGAACAUGAGGAUCACCCAUGUAUGAGGAUCACCUAGGACCGGGUCAUAUAUUA”: the “apparent Kd” value came to 55.8 nM with MS2 coat protein [1] (setting [5]) and 42 nM in the data set on MS2 coat protein [1] (setting [6]).
On to “ACGUAGAAGUCGGCCGCCACUGAUUUCAUGUUCAACAUGAGGAUCACCCAUGUACCUUAUGUUAACAGGACCGGGACGUAUACGA”, for which the “apparent Kd” value worked out at 298 nM in the data set on MS2 coat protein [1] (setting [3]) and 55 nM in the data set on MS2 coat protein [1] (setting [4]).
For the sequence “GCAUCCUAGUCGGCCGCCACUGCAAUUGUAGUACUGCUACAUGAACAUGAGGAUCACCCAUGUAGCAGGACCGGGACUAGGAUGC”, the “apparent Kd” value with MS2 coat protein [1] (setting [3]) is 55 nM; with MS2 coat protein [1] (setting [4]), 16.1 nM.
As to “GCGGAAUAAUCGGCCGCCACUAUGAUAUAGGAAACUAUAACAUGAGGAUCACCCAUGUAUCCUCAUAGGACCGGGAUUAAAACGC”, the entries for the “apparent Kd” value with MS2 coat protein [1] (setting [3]) and in the data set with MS2 coat protein [1] (setting [4]) were 105 nM and 24.8 nM, respectively.
With “CCUAUGCAGUCGGCCGCCACUGAACAUGAGGAUCACCCAUGUAAUUAAAAUUAUGAUCCUGAAAUCAGGACCGGGACUGUAUAGG”, the results for the “apparent Kd” value with MS2 coat protein [1] (setting [5]) and in the data set with MS2 coat protein [1] (setting [6]) were 218 nM and 85.4 nM, respectively.
For “GGAGCUACGUCGGCCGCCACUAGCGGUUAUUACGUGUACAUGAGGAUCACCCAUGUAAUAUGGCUUAGGACCGGGACGUAGCUCC” the same measures were 22.5 nM and 27.1 nM.
Consider “GGUUACUCUACGGCCGCCACUGAUUAAUUAUAAACCUGUACAUAAACAUGAGGAUCACCCAUGUACAGGACCGGGUAGUGUAACC”, for which the “apparent Kd” value in the data set with MS2 coat protein [1] (setting [3]) amounted to 37.8 nM; in the data set on MS2 coat protein [1] (setting [4]) it was 26.8 nM.
Take “AGCAACAAGUCGGCCGCCACUCUUUUUACAUGAGGAUCACCCAUGUUUAUAUCAUGGUCUUAAUAGAGGACCGGGACAGUUGCAU”: the “apparent Kd” value amounted to 37.2 nM in the data set on MS2 coat protein [1] (setting [5]) and 54.6 nM in the data set on MS2 coat protein [1] (setting [6]).
For “UUAUUUAUAAAUGAUACCAGCCGAUUGGCCGCAAAUCCUAACAUGAGGAUCACCCAUGUCGGCCCUUGGCAGCAUUUAUGGGUUU”, the results for the “apparent Kd” value in the data set on MS2 coat protein [2] (no ligand) and in the data set on MS2 coat protein [2] (ligand present: theophylline) were 76.7 nM and 722 nM, respectively.
